The sample as a whole holds a higher share of hits than the screen did.
Glyco luc inh = N-linked glycosylation inhibition; D54 ERlucT glycosylation luciferase reporter, 24 h; percent of 100 nM tunicamycin response; actives 0.23% (n = 360,000); reporter increase, % at 12.5 µM;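 active means mean luciferase reporter signal, scaled so untreated is 0 and the glycosylation-blocking control 100, at or above a set limit in every replicate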;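 further: luciferase carries N-glycosylation sites so blocking glycosylation raises the light; 0% = median of neutral control wells and 100% = median of 100 nM tunicamycin wells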
T cell HTS = modulates CD8 T cell binding to vesicles; 2C CD8+ T cell-vesicle binding, flow cytometry; hits give low values; response (vesicle binding), % at 7 µM; actives 0.068% (n = 330,000); AID 2052;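 active means response, share of CD8 T cells binding vesicles, and their 90th percentile fluorescence all below set limits, cut at about 80% in these data, passing the limit was not always enough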;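 further: values below 100% mean blocked vesicle binding to the CD8+ T cells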
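Assay system – 2C mouse CD8+ T cells · Also added – QL9-loaded Drosophila micro-vesicles · Timing – Cell–vesicle co-incubation 1.5 h at 37 °C, staining 20 min on ice · Signal – flow cytometry of vesicle-bound cells · Measure – percent CD8+ FL2 mean versus row control · Controls – Peptide-free naked vesicles (low) and QL9 vesicles with 0.7% DMSO vehicle (high)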
ALR H2O2 inh = blocks human ALR sulfhydryl oxidase activity. inhibition, % (test concentration not listed). purified ALR, DTT oxidation, H2O2 HRP-luminol luminescence. P55789. actives 3.8% (n = 290,000). AID 485317;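 active means mean replicate inhibition above about 79%, with every replicate also reaching it, limit read from the data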
Target sequence (P55789 whole entry, looked up): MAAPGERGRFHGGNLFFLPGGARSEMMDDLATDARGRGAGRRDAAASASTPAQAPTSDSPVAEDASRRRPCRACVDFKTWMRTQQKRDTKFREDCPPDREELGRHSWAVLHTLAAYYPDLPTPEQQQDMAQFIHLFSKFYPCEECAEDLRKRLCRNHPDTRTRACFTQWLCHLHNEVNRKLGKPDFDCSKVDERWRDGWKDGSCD
Numbers without * were called inactive; i = inactive; . = not tested or not shown.

SMILES	Glyco luc inh	T cell HTS	ALR H2O2 inh
O=C(COC(=O)C1CC2C=CC1C2)NCc1ccc(F)cc1 (stereo not given)	-0.3	54.8*	3.8
CCOC(=O)c1c(C)[nH]c(C)c1C(=O)COC(=O)c1ccc(S(=O)(=O)C(F)F)cc1	0.0	219.0	-2.1
COC(=O)c1sc(N2C(=O)C(=O)/C(=C(/O)c3ccc(C)cc3)C2c2ccco2)nc1C (stereo not given)	.	493.8	92.1*
COc1ccc(NC(=O)CNC(=O)c2ccco2)cc1S(=O)(=O)Nc1cc(C)ccc1Br	0.3	223.3	0.2
CCN(C[C@H]1N[C@@](CC)(C(=O)OC)[C@H]2C(=O)N(C)C(=O)[C@@H]12)S(=O)(=O)c1ccc(F)cc1	1.1	185.7	.
CSc1cccc(NC(=O)Nc2ccccc2)c1	-0.8	318.3	-0.8
O=C(COC(=O)CN1C(=O)c2ccccc2C1=O)Nc1cccc(F)c1	-3.4	283.8	-0.9
O=C(CCN1Cc2ccccc2C1)c1ccc2c(c1)OCCO2	0.4	588.8	18.5
CCN(CC)S(=O)(=O)c1ccc(Cl)c(NC(=O)CCCCl)c1	-1.1	610.0	.
CCN(CC)C(=O)C1=C(C)N(CCCOC)C(=O)C(CC(=O)NCc2cccc3ccccc23)C1 (stereo not given)	0.1	.	.
CCN(C(=O)COc1ccc(C)nc1[N+](=O)[O-])C1CCS(=O)(=O)C1 (stereo not given)	0.7	i	-1.5
Nc1ccc2nc(-c3ccc(Cl)cc3)[nH]c2c1	-0.7	431.0	98.9*
O=C1C(c2ccccc2)C2C=CC(C2)N1O (stereo not given)	0.6	.	.
CC(=O)Nc1ccc(S(=O)(=O)NNC(=S)NCC2CCCO2)cc1 (stereo not given)	0.1	119.0	90.0*
COc1cc2cc(NC(C)=O)cc(NCc3ccccc3)c2cc1OC	8.9	844.2	52.6
CC(C)C[C@@H](CNCC(=O)[C@H](CC(=O)O)NC(=O)c1[nH]cnc1C(=O)N[C@H](CN)CC(C)C)NC(=O)c1nc[nH]c1C(=O)N[C@@H](C)C(=O)O	0.9	.	.
Cc1ccc(N=Cc2cc3c(cc2O)OC(N)=C(C#N)C3c2ccccc2)cc1 (stereo not given)	-11.3	257.2	0.1
O=C(Nc1ccn(Cc2c(F)c(F)cc(F)c2F)n1)c1ccc(COc2ccccc2Cl)cc1	-9.9	241.4	1.5
Cn1c(CNC(=O)C(Cc2ccccc2)NC(=O)c2ccccc2)cc(=O)n(C)c1=O (stereo not given)	-0.5	240.0	6.9
O=C(CSc1n[nH]c(-c2ccccc2Br)n1)NC(=O)NCc1ccco1	2.4	329.6	1.0
Cc1ccc2cc3c(N)c(C(=O)Nc4c(C)[nH]c(=O)[nH]c4=O)sc3nc2c1	0.9	330.5	96.4*
Cc1ccc(N2C(=O)CC(N(O)C3CC(=O)N(c4ccc(C)cc4)C3=O)C2=O)cc1 (stereo not given)	0.9	712.9	20.0
Fc1cccc(Cl)c1-c1nnc2ccc3ccccc3n12	-6.6	825.8	98.3*
CC(=O)Nc1ccc(C=NNc2ccc([N+](=O)[O-])cc2S(=O)(=O)Nc2ccccc2C(=O)O)cc1	0.5	687.2	65.5
O=C(N/N=C\c1ccc2c(c1)OCO2)c1cncc(Br)c1	2.5	277.5	1.4
SMILES	Glyco luc inh	T cell HTS	ALR H2O2 inh
COc1ccc(-c2nnc(NC(=O)c3ccc(S(=O)(=O)N4CCCc5ccccc54)cc3)o2)cc1	1.4	231.3	15.4
CCOc1cc(/C=C2/C(=N)N3C(=NC2=O)SN=C3S(C)(=O)=O)ccc1OS(=O)(=O)c1ccccc1	1.5	350.8	94.8*
CCc1nc(N)nc(N)c1-c1ccc(N(C)Cc2ccccc2)c([N+](=O)[O-])c1	-8.5	.	.
COc1cc(/C=C2\SC(=S)N(NS(=O)(=O)c3ccc(C)cc3)C2=O)ccc1O	0.7	144.5	99.2*
CCCC(=O)Nc1ccc(NC(=O)Cc2ccccc2)cn1	-0.7	367.8	99.1*
O=C(CCCn1c(=O)oc2ccccc21)N1CCN(c2ccccn2)CC1	2.5	311.8	-7.0
Cn1c(SCC(=O)c2ccc(O)c(O)c2)nnc1-c1ccccc1	-1.2	176.0	93.1*
Oc1ccc(Br)cc1/C=N/NC(=S)NCCc1ccccc1	1.4	184.7	-1.4
O=c1c(C(c2ccc(O)cc2)c2c(O)nc3n(c2=O)CCS3)c(O)nc2n1CCS2	2.5	346.4	.
C#CCOc1ccccc1CNc1ccccc1	-1.7	372.1	98.5*
CN(CCCNC(=O)c1cccc(N2CCCC2=O)c1)c1ccccc1	-2.9	187.7	98.4*
O=c1[nH]c(NC2CCN(S(=O)(=O)c3ccccc3C(F)(F)F)CC2)nc2c1CCCC2	-0.3	.	.
C[C@H]1CN([C@@H](C)CO)C(=O)CCCn2cc(nn2)CO[C@@H]1CN(C)C(=O)Oc1ccccc1	3.8	.	.
CCn1c(SCC(=O)Nc2nc(C)c(C)s2)nnc1-c1cccs1	2.5	659.7	5.8
COCCn1c(SCC#N)nnc1-c1ccccc1	1.8	718.6	-13.3
COC(=O)c1ccccc1NC(=O)/C=C/C(=O)O	2.0	372.3	.
COC(=O)c1c(NC(=O)c2ccco2)sc2c1CCC2	1.3	424.9	-0.1
Cc1ccccc1OCC(=O)NCC(=O)OCc1ccc(Br)cc1	1.7	660.9	-1.9
O=C(OCC(=O)N1CCN(c2ccccc2)CC1)c1ccccn1	0.7	189.0	73.7
COCC(=O)N1CCC(Oc2ccc(C(=O)NC(C)c3nc(C)sc3C)cc2)CC1 (stereo not given)	1.2	160.1	4.2
O=C(CN1C(=O)c2ccccc2C1=O)Nc1ccc(S(=O)(=O)N2CCOCC2)cc1	1.5	281.6	12.0
Oc1ccc(-c2csc(Nc3ccccn3)n2)c(O)c1	-6.3	595.0	92.9*
COc1ccc2c(c1)C(=O)[C@@H](O)[C@H](c1ccc(OC)c(Br)c1)O2	-8.2	182.7	-1.5
COC(=O)c1ccccc1S(=O)(=O)NNC(=O)Nc1ccccc1	-11.4	158.1	.
CCn1c(-c2ccc(N)cc2)nc2ccccc21	1.5	213.4	91.7*
SMILES	Glyco luc inh	T cell HTS	ALR H2O2 inh
O=C(COC(=O)CCC(=O)c1ccc(Cl)cc1)NCc1ccco1	-0.5	988.5	0.2
CCOC(=O)c1ccc(CC(=O)c2ccc(O)cc2O)o1	-3.0	375.3	25.8
Cc1cccc2nc(-c3ccco3)c(Nc3ccc4c(c3)OCCO4)n12	-2.9	274.3	95.0*
NC(=S)Nc1nc2ccccc2s1	2.6	248.5	93.8*
CCCn1c(NCc2cccc(OC)c2O)nc2ccccc21	1.3	i	94.2*
CCn1cc(C(=O)NC(=S)Nc2ccccc2Br)cn1	0.0	124.8	30.2
Cc1ccc(-c2nn3c(C)nnc3c3ccccc23)cc1S(=O)(=O)N(C)CCO	26.7*	357.3	-13.4
COc1ccc(/C=C(/NC(=O)c2ccc(Br)o2)C(=O)Nc2cccc(C(=O)O)c2)cc1	0.5	.	.
Cc1ccc(Nc2c(F)c(F)c(F)c(F)c2C(=O)O)cc1	-0.9	265.1	87.3*
COc1ccccc1NC(=O)CN1CCN(CC(=O)Nc2ccc3c(c2)OCO3)CC1	0.6	426.7	27.7
Cc1ccc(C)c(NC(=O)COC(=O)CCC(=O)c2cccs2)c1	-0.7	415.2	-7.5
O=S(=O)(/N=C(\Sc1ccccc1)c1ccccc1)c1ccc(Cl)cc1	2.5	230.6	-1.5
CCN1CCc2c(OCC(=O)Nc3cccc(C)c3C)cccc2C1=O	.	66.6*	-76.7
